Laboratory results: ChEMBL document CHEMBL1144904, “Isoquine and related amodiaquine analogues: a new generation of improved 4-aminoquinoline antimalarials” (J Med Chem, 2003)

Legend:
[1] = system: Plasmodium falciparum; test: In vitro antimalarial activity against Plasmodium falciparum HB; type: functional, organism-based
Procedure, shortened: (§1)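 Parasites kept in continuous culture in human erythrocytes in RPMI 1640 with 25 mM HEPES, 32 mM NaHCO3 and 10% human serum, gassed 3% O2/4% CO2/93% N2. 48-h assay at 2% parasitemia, 0.5% haematocrit, drugs from DMSO stocks diluted in medium, triplicate. [3H]-hypoxanthine added at 24 h, further 24 h at 37 °C, scintillation counting. IC50 by probit interpolation of log dose–response.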

[2] = system: Plasmodium falciparum; test: In vitro antimalarial activity against chloroquine-resistant Plasmodium falciparum K1; type: functional, organism-based; procedure, shortened: as §1
[3] = system: Plasmodium yoelii; test: […] against Plasmodium yoelii NS in peter 4-day assay; type: functional; details: 96 h, in the assay text read “In vivo” for “In vitro”
Procedure, shortened: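 Male CD-1 mice (n = 5 per dose group) infected ip with 10^6 parasitized erythrocytes in PBS. Oral gavage dosing at time 0 (2 h post-inoculation) and on days 1, 2 and 3, at 25, 10, 3, 1, 0.3 and 0.1 mg/kg. On day 4, Giemsa-stained tail-blood films were read microscopically for parasite density, and ED50 was derived.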

Row | SMILES | IC50 [1] [nM] | IC50 [2] [nM] | ED50 [3] [mg/kg]
1 | CCNCc1ccc(Nc2ccnc3cc(Cl)ccc23)cc1O [DESETHYL ISOQUINE] | 16.2 | 32.4 | 
2 | CCCCN(CCCC)Cc1ccc(Nc2ccnc3cc(Cl)ccc23)cc1O | 51.9 | 37.2 | 
3 | Oc1cc(Nc2ccnc3cc(Cl)ccc23)ccc1CN1CCCC1 | 28.4 | 21.8 | 
4 | CN(C)Cc1ccc(Nc2ccnc3cc(Cl)ccc23)cc1O | 14.8 | 18.6 | 
5 | CCN(CC)Cc1ccc(Nc2ccnc3cc(Cl)ccc23)cc1O | 9.02 |  | 
6 | CCN(CC)Cc1cc(Nc2ccnc3cc(Cl)ccc23)ccc1O.Cl |  | 15.1 | 7.65
7 | Oc1cc(Nc2ccnc3cc(Cl)ccc23)ccc1CN1CCCCC1 | 9.07 | 20.3 | 
8 | Oc1cc(Nc2ccnc3cc(Cl)ccc23)ccc1CN1CCOCC1 | 97.2 | 112 | 
9 | CCCN(CCC)Cc1ccc(Nc2ccnc3cc(Cl)ccc23)cc1O | 19.8 | 30.6 | 
10 | CC(C)NCc1ccc(Nc2ccnc3cc(Cl)ccc23)cc1O | 20.2 | 26.2 | 
11 | CCN(CC)Cc1ccc(Nc2ccnc3cc(Cl)ccc23)cc1O [ISOQUINE] |  |  | 2.65
12 | CC(C)(C)NCc1ccc(Nc2ccnc3cc(Cl)ccc23)cc1O [GSK-369796] | 30 | 32.8 | 
